Assay results: publication PMC9582731 (RSC Advances, 2022)

Key:
[1] = system: λ-carrageenan-induced paw edema tissue; assay: H&E histological examination of paw edema tissue; assay type: in vivo, mice; conditions: treated animals vs λ-carrageenan model group
Outline: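 Mice given λ-carrageenan to induce paw edema. Groups: blank, model, indomethacin (positive control), and test compound at low and high dose. Paw tissue was examined by H&E staining for histological change or by immunohistochemical staining for TNF-α, including bone.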

[2] = system: λ-carrageenan-induced mouse paw edema; assay: λ-carrageenan-induced mouse paw edema test; assay type: in vivo; conditions: 10 mg kg^−1 i.g., 2 h before λ-carrageenan, at 2–6 h, ICR mice
Outline: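 Test compound given at a low and a high dose, alongside a blank group, a carrageenan-only model group and an indomethacin positive-control group; paw swelling induced with λ-carrageenan.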

in vitro = assay type: cell-based; conditions: mouse
[3] = system: acetic acid-induced writhing in mice; assay: Acetic acid-induced writhing analgesic test; assay type: in vivo; conditions: 3 days, acetic acid i.p., Kunming mice

Row | Compound | Histological change of paw biopsies (H&E) [1] | Effect on paw edema [2] | IC50 (in vitro) [µM] | Effect on number of writhes ([3]; 200 mg kg^−1 i.g.) | Effect on number of writhes ([3]; 19.5 mg kg^−1 i.g.)
1 | COc1ccc2c(c1)c(CC(=O)O)c(C)n2C(=O)c1ccc(Cl)cc1 [Indo, indomethacin] | a reduction in the λ-carrageenan-induced inflammatory response | significantly inhibited the development of edema | > 100 | – | –
2 | COC1=C[C@@H]2[C@@H]3Cc4ccc(OC)c(O)c4[C@]2(CCN3C)CC1=O [SIN, Sinomenine] | – | – | > 100 | almost no analgesic effects | –
3 | O=C(O)Cc1ccccc1Nc1c(Cl)cccc1Cl [Voltaren] | – | – | – | – | reduce the number of writhes considerably
